# Compound activity as filed in PubChem BioAssay.
# Dynein cargo inh – inhibitors of GR-EGFP nuclear translocation, primary screen, dynein cargo transport inhibitor project, imaging, high-content, 3617.4 mouse cells; hit rate 0.47% among 220,000; z-score, hits read low; test concentration mostly 20 µM; stimulated with dexamethasone, 1 µM; hits give low values;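 active means plate z-score of nuclear minus cytoplasmic receptor signal below a set negative limit, without overly bright fluorescence or cell loss, cut at about -3.5 in these data, passing the limit was not always enough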;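 further: z-score of nuclear minus cytoplasmic ring GR-EGFP intensity difference per well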
#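 Buffer or medium: tet-free, stripped-serum medium; Also added: dexamethasone, 1.0 µM final; Technique: high-content fluorescence imaging after fixation; Times: 48 h induction, 1 h compound, 30 min dex at 37 °C; Read-out: per-cell GR-EGFP intensity, nucleus versus surrounding cytoplasmic ring, well-averaged.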
# UPR CHOP act – activators of apoptotic CHOP UPR arm, primary screen, cell-based, CHO-CHOP luciferase reporter, luminescence, uHTS | hit rate 0.34% among 330,000 | activation, % at 10 µM | UPR activation; percent of tunicamycin response over DMSO baseline;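 active means at 10 µM dose, activation of 40% or more, normalized to positive control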;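 further: 100% = tunicamycin at 10 µg/mL and 0% = DMSO alone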
#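 System: CHO-CHOP luciferase reporter cell line; amount: 500 cells/well; buffer or medium: F12 medium containing 10% fetal bovine serum; incubation: 6 h compound exposure at 37 °C after overnight seeding; measured by: luciferase luminescence after 10 min with Steady-Glo reagent; evaluation: % reporter activation, DMSO baseline versus tunicamycin full activation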
# Mdm2 ligase inh – MDM2-luciferase reporter signal enhancers, primary screen, MDM2 E3 ligase inhibitor project, cell-based, luminescence, 1536-well; AID 1230, 2008; signal enhancement, % at 5 µM; hit rate 0.11% among 210,000; cell-based MDM2 ubiquitination luciferase reporter, 2 h; 0 = plate control, 100 = twice control, blank-subtracted;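 active means signal enhancement of 30% or more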;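 further: luminescence tracks abundance of the self-degrading MDM2-luciferase fusion protein; higher signal means inhibition of MDM2 E3 ligase activity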
#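 Test system: mammalian cells stably expressing self-ubiquitinating, self-degrading MDM2 E3–luciferase fusion; Amount: 2000 cells in each well; Medium: DMEM; Schedule: 4 h settle plus 2 h compound, 37 °C; Technique: SteadyLite luciferase luminescence after 15 min room-temperature reagent incubation; Benchmarks: plate control and blank wells.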
# B2AR ag – beta2AR agonists driving receptor internalization, primary screen, cell-based, FAP fluorogen, flow cytometry; response, % (no concentration beside the values); hit rate 0.43% among 340,000; Am2.2-beta2AR cells; AID 504454, 2011;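 active means response above a set limit, near 3 SD of response in nonfluorescent compounds, cut at about 42% in these data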
# XBP1 UPR activ – activators of adaptive XBP1 UPR arm, primary screen, cell-based, CHO-XBP1 luciferase reporter, luminescence, uHTS; hit rate 0.33% among 330,000; AID 463104, 2010; IRE1-XBP1 UPR activation; percent of tunicamycin response, DMSO as zero; activation, % at 20 µM;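 active means versus positive control, 20 µM dose yields 30% or more activation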;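 further: 100% = tunicamycin at 10 µg/mL and 0% = DMSO only wells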
#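 Signal: luciferase luminescence; Assay system: CHO-XBP1 luciferase reporter cells; Amount: one thousand reporter cells per well; Dosing: 20 µM single concentration, DMSO 1%; Benchmarks: high control tunicamycin 10 µg/mL final, low control DMSO vehicle only; Schedule: 6 h compound exposure at 37 °C, 5% CO2; Evaluation: percent activation relative to tunicamycin reference.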
# Mdm2 MdmX PPI – inhibitors of human Mdm2-MdmX association, primary screen, cell-based, luminescence, split luciferase, SaOS-2, uHTS; SaOS-2 split-luciferase Mdm2/MdmX complementation; hit rate 3% among 330,000; inhibition, % at 8 µM; Protein Mdm4 (Homo sapiens) + E3 ubiquitin-protein ligase Mdm2 (Homo sapiens), …;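 active means inhibition of at least 50% at 8 µM in the primary screen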
# Target sequence (O15151 whole entry, looked up): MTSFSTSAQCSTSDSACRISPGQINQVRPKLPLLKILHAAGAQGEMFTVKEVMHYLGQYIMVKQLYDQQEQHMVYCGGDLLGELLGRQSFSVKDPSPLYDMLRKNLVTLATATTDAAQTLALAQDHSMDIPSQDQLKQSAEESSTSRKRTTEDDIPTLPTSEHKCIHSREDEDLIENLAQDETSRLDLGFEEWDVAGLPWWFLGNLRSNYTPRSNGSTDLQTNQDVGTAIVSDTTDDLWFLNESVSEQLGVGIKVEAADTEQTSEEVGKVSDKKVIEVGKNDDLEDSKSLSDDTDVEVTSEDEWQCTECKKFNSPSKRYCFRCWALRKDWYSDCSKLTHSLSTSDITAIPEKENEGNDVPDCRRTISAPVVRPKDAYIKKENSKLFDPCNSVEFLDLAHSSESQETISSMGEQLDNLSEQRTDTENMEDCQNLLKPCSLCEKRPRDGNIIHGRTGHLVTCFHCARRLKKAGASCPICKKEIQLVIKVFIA
# Target sequence (Q00987 whole entry, looked up): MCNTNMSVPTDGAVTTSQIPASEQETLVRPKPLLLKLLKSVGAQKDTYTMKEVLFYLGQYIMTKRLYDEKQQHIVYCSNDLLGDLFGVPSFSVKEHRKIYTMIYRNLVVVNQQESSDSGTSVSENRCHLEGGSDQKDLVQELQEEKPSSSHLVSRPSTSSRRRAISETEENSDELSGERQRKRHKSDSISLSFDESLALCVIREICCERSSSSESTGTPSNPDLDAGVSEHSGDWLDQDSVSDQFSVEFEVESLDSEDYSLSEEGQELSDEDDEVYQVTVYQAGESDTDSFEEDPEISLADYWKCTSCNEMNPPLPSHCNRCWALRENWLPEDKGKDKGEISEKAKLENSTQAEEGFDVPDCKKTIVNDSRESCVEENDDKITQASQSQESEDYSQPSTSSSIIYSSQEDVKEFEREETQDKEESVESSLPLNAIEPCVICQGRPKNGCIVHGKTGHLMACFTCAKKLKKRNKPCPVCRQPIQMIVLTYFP
# * = called active by the depositor; nt = no result shown; ! = a repeat was not active. This is a sample that favours compounds with a hit; in the whole collection about 3.7% have one here.
SMILES,Dynein cargo inh,UPR CHOP act,Mdm2 ligase inh,B2AR ag,XBP1 UPR activ,Mdm2 MdmX PPI
S=C(NCCSCc1ccc(Cl)c(Cl)c1)Nc1ccccc1,1.65,0.1,nt,47.4*,-0.9,5.2
Cc1cc(-c2nc3ncccc3o2)ccc1NC(=S)NC(=O)C(C)C,2.15,-1.0,-89.1,61.9*,-1.0,-3.8
Cc1ccc(C)c(CSc2nnc(-c3cccs3)n2Cc2ccco2)c1,-1.18,-1.5,-24.7,66.7*,0.6,7.4
CCn1nc(NS(=O)(=O)c2ccc(NC(C)=O)cc2)c2cc3cccc(C)c3nc21,nt,0.8,nt,2.6,-5.1,6.2
COc1cc(/C=C2/C(=O)ON=C2c2ccccc2)ccc1O,-2.14,20.5,7.7,42.2*,8.1,13.9
CC(C)CC(=O)/C(=C\c1ccc(Cl)cc1Cl)n1cncn1,-3.05,nt,-12.1,46.5*,nt,nt
Cc1cccn2c(=O)c3cc(C(=O)NC4CCCC4)c(=N)n(Cc4ccc(F)cc4)c3nc12,nt,0.8,nt,103.1*,0.2,26.3
CC(Sc1nnc(C2CC2)n1C1CC1)C(=O)Nc1ccccc1C#N (stereo unspecified),nt,-1.5,nt,3.7,-1.4,8.9
O=C(CSc1nnc(SCc2ccc(Cl)cc2)s1)N/N=C/c1ccc(Cl)cc1Cl,-0.756,3.4,-7.5,-5.2,70.1*,15.7
Brc1ccc(-c2cnc(-c3cccs3)o2)cc1,0.25,9.7,31.7*,1.5,2.6,-77.6
COc1ccc(C(C)NS(=O)(=O)Cc2ccccc2)cc1 (stereo unspecified),nt,4.3,nt,9.7,-1.8,18.7
CCC(C)(C)n1nnnc1C(c1ccc(O)c(OC)c1)N1CCc2ccccc2C1 (stereo unspecified),-0.876,42.4*,12.1,9.0,-4.7,9.7
Oc1c(C=Nc2cccc3cccnc23)sc2ccccc12,-0.454,58.6*,-53.6,nt,38.9*,24.2
CCN1C(=O)[C@H]2[C@@H](c3ccc(-c4cccc(Cl)c4)cc3)N3CCCC[C@@]3(C(=O)OC)[C@H]2C1=O,nt,-0.5,nt,9.9,-3.4,29.7
O=C(O)CCN1C(=O)c2ccc(Oc3ccc([N+](=O)[O-])cc3)cc2C1=O,nt,-0.6,nt,-8.6,-1.7,24.1
COc1ccc(Cl)cc1C(=O)Nc1cccnc1Cl,nt,3.3,nt,6.4,3.2,-1.3
O=C(Nc1ccc(N2CCCC2)cc1)C(Cl)c1ccccc1 (stereo unspecified),-0.563,5.8,-7.5,75.8*,-1.0,-5.2
Clc1ccccc1/C=N/NC1=Nc2cccc3cccc1c23,-1.52,7.6,346.3*,-11.4,15.1,27.3
O=C1C(Cl)=C(N2CCN(c3ccccc3[N+](=O)[O-])CC2)C(=O)c2ccccc21,-3.49,nt,5.9,81.4*,nt,nt
Cc1nnc(SCC(=O)N/N=C/c2cn(-c3ccccc3)nc2-c2ccccc2)n1-c1ccccc1,-0.904,5.6,-9.4,64.2*,-1.8,34.0
Cc1ncc([N+](=O)[O-])n1CCO,0.205,1.0,nt,-0.6,-8.8,-15.0
Nc1nc(Cn2nnc(-c3ccccc3F)n2)nc(N2CCOCC2)n1,0.541,-0.2,-19.0,51.6*,-0.4,18.2
COc1cccc(CNC(=O)c2ccc(C3SCCS3)cc2)c1,nt,2.4,nt,5.2,1.6,-0.1
O=C(O)c1cccc(S(=O)(=O)Nc2ccc3c(c2)CCC3)c1,nt,1.0,nt,1.8,-2.2,11.3
O=C(C=Cc1ccccn1)c1ccccc1O,nt,nt,nt,48.5*,nt,nt
SMILES,Dynein cargo inh,UPR CHOP act,Mdm2 ligase inh,B2AR ag,XBP1 UPR activ,Mdm2 MdmX PPI
CCCN(CCC)CCNc1c(NC2CCN(C(=O)OCC)CC2)c(=O)c1=O,-0.733,0.4,47.7*,-3.7,1.2,25.3
Cc1ccc(CN(C)C(=O)CSc2nnc3n2CCCCC3)c(C)c1,nt,1.6,nt,4.8,-1.2,-11.2
COc1cccc(-c2c(C#N)c(SC)nc3cc(C)nn23)c1,-0.183,-0.2,-6.4,1.7,4.6,8.1
COc1ccc(C(=O)NC(=S)Nc2nc(-c3ccc(OC)c(Br)c3)cs2)cc1Br,nt,0.4,nt,-16.1,-1.1,21.1
Cc1ccc(N(CC(O)CN2CCCCC2)S(=O)(=O)c2ccc(C)cc2)cc1 (stereo unspecified),nt,0.6,nt,-4.5,-3.3,17.0
Cc1ccc(C23CC4CC(CC(NC(=O)NCCN(C)C)(C4)C2)C3)cc1,1.94,-0.1,-13.2,24.4,1.1,49.8
COc1ccc(NC(=O)Nc2nc3ccccc3s2)cc1,0.171,2.5,-24.9,4.0,2.7,-78.3
O=C1C(Cl)=C(NCCc2ccccc2)C(=O)c2ccccc21,nt,nt,nt,16.6,nt,nt
CC(C)NC(=O)c1ccc(COc2ccc(C(C)(C)C)cc2)o1,nt,0.6,nt,18.3,1.7,8.7
O=C(Nc1ccc(-c2csnn2)cc1)C1CC1,0.41,2.2,82.8*,-12.1,0.5,-18.2
O=c1oc(Cl)c(Cl)c2ccccc12,nt,88.3*,nt,62.2*,-5.4,5.8
Cc1cc(C)nc(-n2nc(C)cc2NC(=O)c2cccc(S(=O)(=O)N(C)C)c2)n1,nt,-0.1,nt,nt,-4.2,13.6
COc1ccc(N2CCN(Cc3cc(=O)c(OCC(=O)NC4CCCC4)co3)CC2)cc1,nt,1.6,nt,-1.1,-2.7,18.8
C=CC[C@@H](CC(=O)N[C@@H](CO)Cc1ccccc1)C(=O)N[C@@H](COC(=O)[C@H](CC=C)CC(=O)OC(C)(C)C)Cc1c[nH]c2ccccc12,nt,0.6,nt,-8.0,-1.6,40.1
C=CCn1c(=O)c2ccccc2n2c(SCC(=O)/C(C#N)=C(\C)N)nnc12,-0.384,1.6,-15.9,65.1*!,4.4,2.1
COC(=O)Nc1ccc2c(c1)N(C(=O)CCCl)c1ccccc1S2,nt,nt,nt,-3.8,nt,nt
CCNC(=O)c1cc2c(=O)n3cccc(C)c3nc2n(CCc2ccccc2)c1=N,-1.24,1.3,-22.2,88.6*,-2.2,10.2
COc1cccc(/C=N/Nc2nccnc2Cl)c1O,1.99,-7.4,-67.4,-1.1,-8.9,47.8
CCCCCCCN(c1ccccc1)[C@@H]1C[C@H]2CCCC(=O)N3CC[C@@H](C1)[C@@H]23,nt,nt,nt,91.3*,nt,nt
CC(=O)C(Cc1ccccc1)NC(=O)CCl (stereo unspecified),-1.21,0.2,-15.7,3.7,-0.5,39.1
COc1ccccc1NS(=O)(=O)c1cccc(C(=O)NCC(c2cccs2)N2CCOCC2)c1 (stereo unspecified),nt,-0.4,nt,-6.8,-1.7,-1.7
